Source: ChEMBL document CHEMBL1123641, “Antiulcer agents. 2. Gastric antisecretory, cytoprotective, and metabolic properties of substituted imidazo[1,2-a]pyridines and analogues” (J Med Chem, 1987)
Activity calls are given as the source filed them. The rule behind the calls is not given here.

Tests used:
Rattus norvegicus [1] = species: Rattus norvegicus; test: Cytoprotective activity in rats against the ethyl alcohol stimulated ulcers measured as effective dose; type: functional
Summary of the method: (§1)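 Rats were dosed orally at 1–30 mg/kg, 30 min before an oral challenge of absolute ethanol. Ethanol-induced gastric lesions were scored 1 h later, and an effective dose was estimated.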

Canis familiaris [2] = test: Antisecretory activity in histamine stimulated dogs at 2 mg/kg dose administered orally; type: functional; settings: Canis lupus familiaris, route oral
Summary of the method: (§2)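 Heidenhain pouch mongrel dogs, histamine-stimulated acid secretion. Compound given orally at 2–8 mg/kg. Reduction in acid output is relative to the same animal's own nondrug control, since histamine response depends on pouch size. Usually a single dog per compound. Oral ED50 is the dose reducing acid output to 50% of control.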

Canis familiaris [3] = test: Antisecretory activity in histamine stimulated dogs at 1 mg/kg dose administered intravenously; type: functional; settings: Canis lupus familiaris, route intravenous
Summary of the method: (§3)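 Adult mongrel dogs with surgically prepared Heidenhain pouches, acid secretion stimulated with histamine. Compound given intravenously (0.1-5 mg/kg range). Acid output reduction is expressed relative to the nondrug-treated control value in the same animal, each dog serving as its own control. Unless noted otherwise, one dog per compound. ED50 is the iv dose reducing acid output to 50% of control.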

Canis familiaris [4] = test: Antisecretory activity in histamine stimulated dogs at 4 mg/kg dose administered orally; type: functional; settings: Canis lupus familiaris, route oral; summary of the method: as §2
Canis familiaris [5] = test: Antisecretory activity in histamine stimulated dogs at 8 mg/kg dose administered orally; type: functional; settings: Canis lupus familiaris, route oral; summary of the method: as §2
Rattus norvegicus [6] = test: Antisecretory activity in pylorus ligated rats at a 40 mg/kg dose administered intraperitoneally; type: functional; settings: ip, route intraperitoneal
Summary of the method: (§4)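 Pylorus-ligated rats, six per compound and eight controls. Compound given intraperitoneally at 40 mg/kg at the time of ligation. Reduction in acid output measured over 4 h.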

Rattus norvegicus [7] = species: Rattus norvegicus; test: animal or person; settings: Canis lupus familiaris, in Rattus norvegicus, ip, 4 h
Canis familiaris [8] = species: Canis familiaris; settings: Canis lupus familiaris
Canis familiaris [9] = test: The oral dose of cimetidine required to reduce acid output to 50% of control value in histamine stimulated dogs; settings: Canis lupus familiaris
Canis familiaris [10] = test: The intravenous dose of cimetidine required to reduce acid output to 50% of control value in histamine stimulated dogs; settings: Canis lupus familiaris
Canis familiaris [11] = test: Antisecretory activity in histamine stimulated dogs at 2 mg/kg dose administered intravenously; type: functional; settings: Canis lupus familiaris, route intravenous; summary of the method: as §3
Canis familiaris [12] = test: Antisecretory activity in histamine stimulated dogs at 5 mg/kg dose administered orally measured as 50% effective concentration; type: functional; settings: Canis lupus familiaris, route oral; summary of the method: as §2
Canis familiaris [13] = test: percentage inhibition of acid secretion in histamine stimulated dogs at a dose of 0.4 mg/kg; type: functional; settings: Canis lupus familiaris
Canis familiaris [14] = test: percentage inhibition of acid secretion in histamine stimulated dogs at a dose of 0.2 mg/kg; type: functional; settings: Canis lupus familiaris
Canis familiaris [15] = test: Antisecretory activity in histamine stimulated dogs at 5 mg/kg dose administered intravenously; type: functional; settings: Canis lupus familiaris; route intravenous; summary of the method: as §3
Canis familiaris [16] = test: Antisecretory activity in histamine stimulated dogs at 0.1 mg/kg dose administered intravenously; type: functional; settings: Canis lupus familiaris, route intravenous; summary of the method: as §3
Rattus norvegicus [17] = species: Rattus norvegicus; test: Cytoprotective activity in rats against the ethyl alcohol stimulated ulcers measured as effective dose; In active; type: functional, organism-based; summary of the method: as §1
Canis familiaris [18] = test: Antisecretory activity in histamine stimulated dogs following 5 mg/kg i.v. administration.; type: functional; settings: Canis lupus familiaris, route intravenous; summary of the method: as §3
Rattus norvegicus [19] = test: Antisecretory activity in pylorus ligated rats at 40 mg/kg dose administered intraperitoneally; settings: ip
Rattus norvegicus [20] = test: Antisecretory activity in pylorus ligated rats at 40 mg/kg dose administered intraperitoneal; type: functional; settings: ip; summary of the method: as §4
Canis familiaris [21] = test: percentage inhibition of acid secretion in histamine stimulated dogs at a dose of 0.05 mg/kg; type: functional; settings: Canis lupus familiaris
Canis familiaris [22] = test: Antisecretory activity in histamine stimulated dogs at 5 mg/kg dose administered orally; type: functional; settings: Canis lupus familiaris; route oral; summary of the method: as §2

SMILES | ED50 (Rattus norvegicus [1]) [mg/kg] | inhibition in vivo at 2 mg/kg (Canis familiaris [2]) [%] | inhibition in vivo at 1 mg/kg (Canis familiaris [3]) [%] | inhibition in vivo at 4 mg/kg (Canis familiaris [4]) [%] | inhibition in vivo at 8 mg/kg (Canis familiaris [5]) [%] | inhibition in vivo at 40 mg/kg (Rattus norvegicus [6]) [%] | inhibition in vivo at 2 mg/kg (Canis familiaris [11]) [%] | other results
Cc1nc2c(OCc3ccc(Cl)cc3)cccn2c1N | 2.2 | 32 | 74 | 81 | 92 | 66 |  | 
CN/C(=N\CCSCc1nc[nH]c1C)NC#N [CIMETIDINE] |  |  |  |  |  |  |  | ED50 (Rattus norvegicus [7]): 26.1 mg/kg; ED50 (Canis familiaris [8]): inactive; ED50 (Canis familiaris [9]): 1.25 mg/kg; ED50 (Canis familiaris [10]): 0.66 mg/kg
CCc1nc2c(OCc3ccccc3)cccn2c1N | 5.2 |  | 72 |  | 59 | 83 |  | 
Cc1nc2c(OCc3ccccc3F)cccn2c1N | 6.6 | 20 |  | 46 | 93 | 93 | 93 | 
Cc1ccn2c(CC#N)c(C)nc2c1OCc1ccccc1 | 13 | 8 | 74 | 20 | 59 | 99 | 90 | ED50 (Canis familiaris [12]): 7.8 mg/kg; inhibition in vivo at 0.4 mg/kg (Canis familiaris [13]): 39%; inhibition in vivo at 0.2 mg/kg (Canis familiaris [14]): 1%; ED50 (Canis familiaris [15]): 0.53 mg/kg
Cc1nc2c(OCc3ccccc3)cccn2c1NC(=O)OCc1ccccc1 |  |  |  | 17 |  | 8 | 82 | 
Cc1nc2c(OCc3cccs3)cccn2c1N | 5 | 30 |  | 80 | 86 | 70 | 77 | inhibition in vivo at 0.1 mg/kg (Canis familiaris [16]): 12%
CC(=O)Oc1c(C)nc2c(CCc3ccccc3)cccn12 |  |  |  |  |  | 64 | 6 | ED50 (Rattus norvegicus [17]): inactive
Cc1nc2c(CCc3ccccc3)cccn2c1N | 9 | 19 | 46 | 41 | 52 | 47 | 71 | 
CCNc1c(C)nc2c(OCc3ccccc3)cccn12 | 3.5 |  |  |  | 68 | 95 | 32 | inhibition in vivo at 5 mg/kg (Canis familiaris [18]): 70%
COc1c(C)nc2c(CCc3ccccc3)cccn12 | 20 |  |  |  |  |  | 0 | inhibition in vivo at 40 mg/kg (Rattus norvegicus [19]): 45%
Cc1cc(OCc2ccccc2)c2nc(C)c(C)n2c1 | 8.2 |  |  | 0 | 71 | 86 | 45 | 
Cc1nc2cccc(CCc3ccccc3)n2c1N | 14 |  |  |  |  |  |  | inhibition in vivo at 40 mg/kg (Rattus norvegicus [20]): 40%
Cc1nc2c(OCc3ccccc3)ccc(C)n2c1CC#N.Cl | 8 |  |  | 11 |  |  |  | inhibition in vivo at 5 mg/kg (Canis familiaris [18]): 0%
Cc1nc2c(OCc3ccc(F)cc3)cccn2c1N | 4.8 | 55 |  | 60 | 93 | 95 | 95 | 
Nc1cnc2c(OCc3ccccc3)cccn12 | 9.1 |  | 49 |  | 43 | 32 | 81 | 
Cc1nc2c(OCc3ccccc3)cccn2c1N | 6 | 50 |  | 74 | 96 | 99 | 97 | inhibition in vivo at 0.05 mg/kg (Canis familiaris [21]): 15%; ED50 (Canis familiaris [22]): 2 mg/kg; inhibition in vivo at 0.2 mg/kg (Canis familiaris [14]): 41%; inhibition in vivo at 0.1 mg/kg (Canis familiaris [16]): 55%; ED50 (Canis familiaris [15]): 0.1 mg/kg
Cc1nc2c(OCc3ccsc3)cccn2c1N | 8.4 | 29 |  | 86 | 88 | 52 | 82 | 
Cc1ccn2c(N)c(C)nc2c1OCc1ccccc1 | 13.5 |  |  | 36 | 64 | 60 |  | 
Cc1nc2c(OCc3ccccc3)cccn2c1CC#N | 3 | 20 | 83 | 42 | 77 | 98 | 95 | ED50 at 5 mg/kg (Canis familiaris [12]; dose 5 mg/kg): 4.4 mg/kg; inhibition in vivo at 5 mg/kg (Canis familiaris [18]): 99%; inhibition in vivo at 0.1 mg/kg (Canis familiaris [16]): 49%; ED50 (Canis familiaris [15]): 0.09 mg/kg
Cc1nc2c(OCc3ccccc3)nccn2c1N | 5 | 63 | 56 | 69 | 70 | 79 | 65 | inhibition in vivo at 0.4 mg/kg (Canis familiaris [13]): 41%; ED50 (Canis familiaris [22]): 1.4 mg/kg; inhibition in vivo at 0.2 mg/kg (Canis familiaris [14]): 15%; ED50 (Canis familiaris [15]): 0.8 mg/kg
